The assay concerns the target Alpha-synuclein (Homo sapiens) (UniProt P37840). In words: Inhibition of recombinant alpha-Synuclein (unknown origin) aggregation assessed as reduction in fluorescence intensity by measuring residual activity at 100 uM measured every 20 mins for 40 to 70 hrs by Thioflavin T based fluorescence analysis relative to control. The following applies: time 40-70 hrs. The essentials: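 Recombinant α-syn (2 μM final) in 10 mM PBS pH 7.4 with 0.5 mM SDS and 300 mM NaCl. Compound at 100 μM final, ThT 20 μM, one borosilicate bead per well. Read at 37 °C every 20 min after 10 s shaking, ex 440/em 485 nm, for 40–70 h. Background was ThT plus 0.25 % DMSO without protein. Plateau fluorescence expressed as % of control, triplicates, mean ± SEM.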

For `COc1cccc2sc(NC(=O)Nc3ccccc3C)nc12`, the Activity was 148%.
As for `COc1cccc2sc(NS(=O)(=O)c3ccc(Br)cc3)nc12`, the figure is 43.1%; as for `COc1cccc2sc(NC(=O)c3ccc(C(F)(F)F)cc3)nc12`, 116%; as for `COc1cccc2sc(NC(=O)Nc3ccc(Br)cc3)nc12`, 170%.
As for `COc1cccc2sc(NC(=O)c3ccccc3F)nc12`, the figure is 98.7%; as for `O=[N+]([O-])c1ccc(S(=O)(=O)Nc2cccc3[nH]ccc23)cc1`, 83.9%; as for `COc1cccc2sc(NS(=O)(=O)c3ccccc3F)nc12`, 64.9%.
As for `COc1cccc2sc(NS(=O)(=O)c3cccc(C(F)(F)F)c3)nc12`, the figure is 56%; as for `COc1cccc2sc(NC(=O)c3ccccc3[N+](=O)[O-])nc12`, 102%.
As for `COc1cccc2sc(NC(=O)Nc3cc(Cl)cc(Cl)c3)nc12`, the Activity was more than 200%.
As for `COc1cccc2sc(NS(=O)(=O)c3ccc(C(F)(F)F)cc3)nc12`, the figure is 53.8%; as for `COc1cccc2sc(NC(=O)Nc3ccc([N+](=O)[O-])cc3)nc12`, 79%; as for `COc1cccc2sc(NC(=O)Nc3ccccc3F)nc12`, more than 200%.
In the case of `COc1ccccc1S(=O)(=O)Nc1nc2c(OC)cccc2s1` it was 79.3%; in that of `COc1cccc2sc(NC(=O)c3cc(Cl)cc(Cl)c3)nc12`, 95.4%; in that of `COc1cccc2sc(NC(=O)c3cccc([N+](=O)[O-])c3)nc12`, 48.1%.
For `COc1cccc2sc(NC(=O)Nc3ccc(I)cc3)nc12`, the Activity was 141%.
With `COc1cccc2sc(NS(=O)(=O)c3ccccc3Cl)nc12`, the Activity was determined as 19.3%.
In the case of `O=S(=O)(Nc1ccc2cc[nH]c2c1)c1ccccc1I` it was 104%; in that of `COc1cccc2sc(NC(=O)c3ccccc3)nc12`, 107%.
As for `COc1cccc2sc(NS(=O)(=O)c3ccc(F)cc3F)nc12`, the figure is 87.9%; as for `COc1cccc2sc(NC(=O)Nc3ccccc3[N+](=O)[O-])nc12`, 64.4%.
As for `O=C(Nc1ccc2cc[nH]c2c1)Nc1ccccc1I`, the figure is 83.4%; as for `COc1cccc2sc(NS(=O)(=O)c3ccc(F)cc3)nc12`, 70.4%; as for `COc1cccc2sc(NS(=O)(=O)c3ccc(Cl)cc3)nc12`, 40.3%.
Regarding `COc1cccc2sc(NC(=O)c3ccccc3I)nc12`, the Activity was determined as 137%.
Consider `O=[N+]([O-])c1ccc(S(=O)(=O)Nc2ccc3cc[nH]c3c2)cc1`, for which the Activity was found to be 63.5%.
In the case of `COc1cccc2sc(NC(=O)c3ccc(Cl)cc3)nc12` it was 116%; in that of `COc1cccc2sc(NC(=O)Nc3ccc(Cl)cc3)nc12`, 173%.
In the case of `COc1ccccc1C(=O)Nc1nc2c(OC)cccc2s1` it was 182%.
As for `COc1cccc2sc(NS(=O)(=O)c3cccc([N+](=O)[O-])c3)nc12`, the Activity was 40.1%.
As for `COc1cccc2sc(NC(=O)Nc3ccc(F)cc3F)nc12`, the figure is 184%; as for `O=C(Nc1ccc2[nH]ccc2c1)Nc1ccccc1I`, 40.3%; as for `COc1cccc2sc(NC(=O)c3cccc(C(F)(F)F)c3)nc12`, 84.7%.
As for `O=S(=O)(Nc1cccc2[nH]ccc12)c1ccccc1I`, the figure is 74.8%.
With `COc1cccc2sc(NS(=O)(=O)c3ccccc3C)nc12`, the Activity came to 32.7%.
As for `COc1cccc2sc(NC(=O)c3ccc(C#N)cc3)nc12`, the figure is 128%; as for `COc1cccc2sc(NS(=O)(=O)c3ccccc3[N+](=O)[O-])nc12`, 41%.
As for `COc1cccc2sc(NC(=O)Nc3ccc(F)cc3)nc12`, the figure is 145%; as for `COc1cccc2sc(NC(=O)c3ccc(I)cc3)nc12`, more than 200%.
As for `COc1cccc2sc(NC(=O)c3ccc(F)cc3F)nc12`, the figure is 128%.
Take `COc1cccc2sc(NS(=O)(=O)c3ccc(C#N)cc3)nc12`: the Activity is 46.1%.
